This is an account of results in ChEMBL document CHEMBL1132302, “Identification of pharmacokinetically stable 3, 10-dibromo-8-chlorobenzocycloheptapyridine farnesyl protein transferase inhibitors with potent enzyme and cellular activities” (J Med Chem, 1999).

The target of data set [1] is T1, Protein farnesyltransferase (Homo sapiens, UniProt P49354+P49356). The data set can be described thus: Effect on Ras processing in Cos-1 monkey kidney cells expressing either H-Ras-Val 12-CVLS or H-Ras-Val12. The format is functional, cell-based, Cercopithecidae. Put shortly:
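Ras processing was tested in Cos-1 monkey kidney cells transiently expressing H-Ras-Val12-CVLS or H-Ras-Val12. IC50 values are single-point determinations.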

The next data set deals with NIH-3T3 (Mus musculus). The data set can be described thus: inhibition of tumor colony formation in soft agar.
In data set [2] the target is T1, Protein farnesyltransferase. The data set can be described thus: Inhibitory activity against Hras Farnesyltransferase (FPT). In kind it is protein-complex assay.
For data set [3] the target is unchanged. The data set can be described thus: Inhibition of [3H]FPP incorporation into His6-H-Ras-CVLS by farnesyl transferase. In kind it is protein-complex assay.
A short description of data set [4]: Maximum concentration (Cmax) using 20%aqueous hydroxypropyl-beta-cyclodextrin (HPbetaCD) as vehicle. compound was administered orally to nude mice at a dose of 25 mg/kg. In kind it is ADME, organism-based. On the set-up: dose 25 mg/kg, route oral. The settings on record: mouse, in vivo, po. In short, it runs like this:
(§1)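 Nude mice were dosed at 25 mpk, intravenously or orally as the line states, in 20% aqueous hydroxypropyl-β-cyclodextrin or 0.4% aqueous methyl cellulose. Serum was sampled over 24 h. Each time point came from sera of different animals.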

Data set [5] can be described thus: Maximum concentration (Cmax) using 20%aqueous hydroxypropyl-beta-cyclodextrin (HPbetaCD) as vehicle. compound was administered intravenously to nude mice at a dose of 25 mg/kg. The settings on record: mouse, in vivo, iv. In kind it is ADME, organism-based. On the set-up: dose 25 mg/kg, route intravenous. Put shortly: as §1
Data set [6] in a line: Bioavailability in mouse (nude) using 20% aqueous hydroxypropyl-beta-cyclodextrin (HPbetaCD) as vehicle 25 mg/kg. In kind it is ADME, organism-based. Conditions: in vivo; for bioavailability: nude.
Data set [7] can be described thus: Area under curve was determined using 20%aqueous hydroxypropyl-beta-cyclodextrin (HPbetaCD) as vehicle. Compound was administered intravenously to nude mice at a dose of 25 mg/kg. The format is ADME, organism-based. Set-up: dose 25 mg/kg, route intravenous. Conditions: mouse, in vivo, iv. Put shortly:
as §1

Data set [8] in a line: Area under curve was determined using 20%aqueous hydroxypropyl-beta-cyclodextrin (HPbetaCD) as vehicle. Compound was administered orally to nude mice at a dose of 25 mg/kg. The format is ADME, organism-based. On the set-up: dose 25 mg/kg, route oral. The settings on record: mouse, in vivo, po. In short, it runs like this: as §1
A short description of data set [9]: Half life was administered by using 20%aqueous hydroxypropyl-beta-cyclodextrin (HPbetaCD) as vehicle to nude mice at a dose of 25mpk,. In kind it is ADME, organism-based. Conditions: mouse, in vivo, 25 mg/kg.

For the molecule `CCN(CC)C(=O)CN1CCC(CC(=O)N2CCC([C@H]3c4ncc(Br)cc4CCc4cc(Cl)cc(Br)c43)CC2)CC1`, the results for the IC50 (in data set [1]; in the data set on NIH-3T3 (Mus musculus)) were 40 nM and 300 nM, respectively.

Regarding `O=C(CC1CCN(S(=O)(=O)c2ccccc2)CC1)N1CCC([C@H]2c3ncc(Br)cc3CCc3cc(Cl)cc(Br)c32)CC1`, in data set [2], half-maximal inhibition (IC50) was put at 76.1 nM.

Take `NC(=O)CNC(=O)N1CCC(CC(=O)N2CCC([C@H]3c4ncc(Br)cc4CCc4cc(Cl)cc(Br)c43)CC2)CC1`: the values for the IC50 (in data set [1]; in data set [3]; in the data set with NIH-3T3 (Mus musculus)) were 25 nM, 0.9 nM and 330 nM, respectively.

As for `CCOC(=O)CNC(=O)N1CCC(CC(=O)N2CCC([C@H]3c4ncc(Br)cc4CCc4cc(Cl)cc(Br)c43)CC2)CC1`, the midpoint of inhibition in the data set on NIH-3T3 (Mus musculus), the IC50, lay at 310 nM.

For `NC(=O)CN1CCC(CC(=O)N2CCC([C@H]3c4ncc(Br)cc4CCc4cc(Cl)cc(Br)c43)CC2)CC1`, the IC50 in data set [1] amounted to 6 nM; in data set [3], 2.1 nM; in the data set on NIH-3T3 (Mus musculus), 70 nM. The Cmax was determined as 1.94 µM in [4] and 30 µM in data set [5]. The molecule further came in with a bioavailability in data set [6] of 60.2%. In addition, the AUC in data set [7] amounted to 20300 ng·h/mL; in [8], 12200 ng·h/mL. This molecule also had a half-life in data set [9] of 4 h.

On to `O=C(CC1CCN(S(=O)(=O)Cc2ccccc2)CC1)N1CCC([C@H]2c3ncc(Br)cc3CCc3cc(Cl)cc(Br)c32)CC1`, for which the IC50 in data set [1] was determined as 350 nM; in data set [2] it was 17.1 nM.

`O=C(CC1CCN(C(=O)Cn2cccc2)CC1)N1CCC([C@H]2c3ncc(Br)cc3CCc3cc(Cl)cc(Br)c32)CC1`: the IC50 in [1] came out at 9 nM; in the data set on NIH-3T3 (Mus musculus) it was 460 nM; in data set [2], 4.3 nM.

On to `CNC(=O)N1CCC(CC(=O)N2CCC([C@H]3c4ncc(Br)cc4CCc4cc(Cl)cc(Br)c43)CC2)CC1`, for which the midpoint of inhibition with NIH-3T3 (Mus musculus), the IC50, lay at 100 nM.

Consider `O=C(O)CNC(=O)N1CCC(CC(=O)N2CCC([C@H]3c4ncc(Br)cc4CCc4cc(Cl)cc(Br)c43)CC2)CC1`, for which the IC50 in the data set on NIH-3T3 (Mus musculus) is greater than 500 nM.

Consider `NC(=O)C(=O)N1CCC(CC(=O)N2CCC([C@H]3c4ncc(Br)cc4CCc4cc(Cl)cc(Br)c43)CC2)CC1`, for which the values for the IC50 (in [1]; in the data set with NIH-3T3 (Mus musculus); in data set [2]) were less than 10 nM, 85 nM and 2.7 nM, respectively. Besides, the figures for the Cmax in data set [4] and in data set [5] were 7.1 µM and 26.2 µM, respectively. Besides, the F in data set [6] was 166%. For the same molecule, the AUC in data set [7] is 27100 ng·h/mL; in [8], 45000 ng·h/mL. Also, the half-life in data set [9] is 1.1 h.

Consider `O=C(CC1CCN(CC(=O)N2CCOCC2)CC1)N1CCC([C@H]2c3ncc(Br)cc3CCc3cc(Cl)cc(Br)c32)CC1`, for which the results for the IC50 (in data set [1]; in [3]; in the data set on NIH-3T3 (Mus musculus)) were 25 nM, 5.3 nM and 100 nM, respectively.

With `CN(C)S(=O)(=O)N1CCC(CC(=O)N2CCC([C@H]3c4ncc(Br)cc4CCc4cc(Cl)cc(Br)c43)CC2)CC1`, the IC50 in data set [1] was determined as 9 nM; in data set [3], 7.8 nM; with NIH-3T3 (Mus musculus), 100 nM. Moreover, the highest concentration (Cmax) in [4] was 0.49 µM; in data set [5], 30 µM. Moreover, in data set [6], the bioavailability is 1.7%. Besides, the AUC in data set [7] was 5950 ng·h/mL; in [8], 100 ng·h/mL. Moreover, in data set [9], the half-life is 1.3 h.

As for `C[C@H](N)C(=O)N1CCC(CC(=O)N2CCC([C@H]3c4ncc(Br)cc4CCc4cc(Cl)cc(Br)c43)CC2)CC1`, 140 nM corresponded to half-maximal inhibition in data set [1] (IC50).

Turning to `NC(=O)c1cncc(C(=O)N2CCC(CC(=O)N3CCC([C@H]4c5ncc(Br)cc5CCc5cc(Cl)cc(Br)c54)CC3)CC2)c1`, the IC50 came to 21 nM in [1], 500 nM in the data set with NIH-3T3 (Mus musculus) and 2.2 nM in [2].

On to `C[C@@H](N)C(=O)N1CCC(CC(=O)N2CCC([C@H]3c4ncc(Br)cc4CCc4cc(Cl)cc(Br)c43)CC2)CC1`, for which the results for the IC50 (in data set [1]; in the data set with NIH-3T3 (Mus musculus); in [2]) were 39 nM, 200 nM and 7.9 nM, respectively.

In the case of `O=C(O)c1cncc(C(=O)N2CCC(CC(=O)N3CCC([C@H]4c5ncc(Br)cc5CCc5cc(Cl)cc(Br)c54)CC3)CC2)c1`, the IC50 in data set [1] is greater than 1000 nM; in the data set on NIH-3T3 (Mus musculus) it was greater than 500 nM; in [2], 0.8 nM.
